SENP8 block-1: SENP8 protease inhibition | hit rate 1.2% among 330,000 | AID 2540 | purified SENP8, Z-RLRGG-aminoluciferin cleavage, luminescence | inhibition, % at 10 µM; in the data active = inhibition above about 50%
Target sequence (Q96LD8 whole entry, looked up): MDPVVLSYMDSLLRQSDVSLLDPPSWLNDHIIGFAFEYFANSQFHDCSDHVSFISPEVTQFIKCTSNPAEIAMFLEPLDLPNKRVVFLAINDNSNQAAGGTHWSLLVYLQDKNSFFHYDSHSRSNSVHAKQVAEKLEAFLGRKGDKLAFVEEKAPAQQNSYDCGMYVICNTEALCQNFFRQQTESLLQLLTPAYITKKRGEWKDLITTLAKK
SENP7 inh: inhibitors of human SENP7 protease; recombinant SENP7, Z-RLRGG-aminoluciferin luminescence, 40 min; Q9BQF6; hit rate 1.5% among 330,000; inhibition, % at 5 µM;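 active = inhibition above about 50% at the single test dose, limit read from the data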;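 also: plate controls were DMSO with enzyme for no effect and no enzyme buffer wells for full effect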
SENP1 inh: inhibitors of human SENP1 SUMO protease catalytic domain | Q9P0U3 | recombinant SENP1 catalytic domain, CyPet-SUMO1-YPet FRET cleavage | inhibition, % at 10 µM | hit rate 0.21% among 360,000 | AID 624204;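 active = inhibition at least 30% at 10 µM, raw YFP signal under a set limit, fluorescence ratio 0.5 to 1.5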;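 also: 0% = enzyme with DMSO and 100% = no enzyme wells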
Target sequence (Q9P0U3 419-644 limits assumed): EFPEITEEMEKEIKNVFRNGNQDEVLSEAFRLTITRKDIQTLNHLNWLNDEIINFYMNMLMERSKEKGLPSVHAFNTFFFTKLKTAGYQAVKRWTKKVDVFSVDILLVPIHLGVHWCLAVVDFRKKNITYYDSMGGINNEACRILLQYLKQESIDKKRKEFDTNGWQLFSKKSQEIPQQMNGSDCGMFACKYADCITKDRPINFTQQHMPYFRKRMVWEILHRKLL
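Assay system – human recombinant His6-tagged SENP1 catalytic domain enzyme · Input – SENP1 enzyme, 20 pM final · Buffer or medium – Tris pH 8 buffer plus EDTA, NaCl, BME, BSA, NP40, catalase · Schedule – 50 min reaction at room temperature · Technique – FRET read of cyan and yellow fluorescence · Control set – no-enzyme wells low, DMSO-plus-enzyme wells high control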
SENP8 block-2: blocks human SENP8 cleavage of Nedd8 substrate; inhibition, % at 20 µM; Q96LD8; hit rate 0.64% among 360,000; recombinant SENP8, Nedd8 substrate fluorescence; in the data active = inhibition mostly above about 40%, no sharp cut-off; inactive = mostly below about 27%
SENP6 block: inhibitors of human SENP6 protease; AID 2599; Recombinant SENP6 catalytic domain, aminoluciferin luminescence; inhibition, % at 10 µM; hit rate 1.8% among 330,000; Q9GZR1;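 active = inhibition above about 50% at the single tested dose, limit read from the data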;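 also: plate controls were DMSO wells with enzyme for no effect and DMSO wells lacking enzyme for full effect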
SENP8 confirm: confirmation of human SENP8 protease inhibitors; shares compounds with SENP7 inh; Recombinant SENP8, Z-RLRGG-aminoluciferin luminescence, 60 min; hit rate 40% among 6,200; AID 488912; inhibition, % at 12.5 µM;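 active = mean inhibition across replicates above about 50%, limit read from the data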
SENP6 confirm: human SENP6 inhibition, confirmed. AID 488915. hit rate 58% among 6,200. shares compounds with SENP7 inh. inhibition, % at 12.5 µM. recombinant SENP6, Z-RLRGG-aminoluciferin luminescence
SENP7 conf: confirmation of human SENP7 protease inhibitors. recombinant SENP7, Z-RLRGG-aminoluciferin luminescence, 40 min. inhibition, % at 12.5 µM. hit rate 69% among 6,200. shares compounds with SENP7 inh
Casp3 select: selectivity test for SENP inhibitors: human caspase-3 inhibition; hit rate 60% among 6,200; inhibition, % at 12.5 µM; purified caspase-3, Z-DEVD-aminoluciferin luminescence, 60 min; shares compounds with SENP7 inh; AID 488918;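 active = mean inhibition above about 50%, limit read from the data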;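 also: plate controls were enzyme with DMSO for no effect and wells without caspase-3 for full effect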
Target sequence (P42574 28-227 limits assumed): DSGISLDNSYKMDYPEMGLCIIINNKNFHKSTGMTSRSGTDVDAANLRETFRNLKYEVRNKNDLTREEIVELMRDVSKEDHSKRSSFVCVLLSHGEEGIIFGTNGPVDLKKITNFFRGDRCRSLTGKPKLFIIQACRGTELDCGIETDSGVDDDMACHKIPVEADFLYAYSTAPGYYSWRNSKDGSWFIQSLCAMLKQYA
SENP luc ctr: counter-screen for SENP inhibitors: luminescence interference; shares compounds with SENP7 inh; Pre-incubated SENP8/Z-RLRGG-aminoluciferin, luciferase luminescence interference; inhibition, % at 12.5 µM; hit rate 39% among 6,200; AID 488919;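 active = mean inhibition above about 50% when retested at one dose, limit read from the data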;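 also: plate controls were DMSO wells with completed reaction for no effect and substrate without enzyme for full effect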
Numbers without * were called inactive; i = inactive; . = no result given. Compounds with a hit are over-represented: about 2.5% of the library has one in this group of screens.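 The calls were made as follows, unless noted: active = mean inhibition above about 50% in the one-dose retest (limit read from the data); inactive = the rest.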

SMILES	SENP8 block-1	SENP7 inh	SENP1 inh	SENP8 block-2	SENP6 block	SENP8 confirm	SENP6 confirm	SENP7 conf	Casp3 select	SENP luc ctr
CC(C)C(=O)Nc1ccc(-c2nnc(-c3ccccc3)o2)cc1	58*	76*	1	-311	61*	12	13	19	22	7
O=C(Nc1ccccc1C(=O)Nc1ccc(F)cc1)c1ccco1	-3	2	2	1	-8	.	.	.	.	.
O=C(COc1cc2oc(=O)c3c(c2cc1Cl)CCC3)Nc1ccccn1	8	0	1	-97	-2	.	.	.	.	.
COc1cc(CNc2ccc(O)cc2)cc(Br)c1OCc1ccccc1F	-5	60*	0	19	23	1	4	-3	-2	1
Clc1ccc(/C=N/Nc2ccccn2)cc1	52*	69*	1	7	13	4	54*	72*	51*	9
Cc1ccccc1N1C(=O)CC(N(O)c2ccccc2)C1=O (centres undefined)	0	0	2	13	-3	.	.	.	.	.
CCCCCC(=O)N1C[C@H](O)[C@@H](n2cc(-c3ccc(F)cc3)nn2)C[C@@H]1c1ccc(OC)cc1	.	.	2	-23	.	.	.	.	.	.
COc1ccc(Cn2c(C3CC3)nc3ccc(NC(=O)C4CC4)cc3c2=O)cc1	38	67*	-2	-93	8	9	3	92*	58*	-4
O=C(Nc1ccc(OC(F)(F)F)cc1)Nc1cccc([N+](=O)[O-])c1	28	24	3	14	56*	8	26	72*	6	0
c1cncc(-c2nc3cc4ccccc4cc3[nH]2)c1	89*	1	-14	-263	90*	87*	89*	100*	88*	62*
Cc1cc(N/N=C/c2ccccc2Br)nc2ccccc12	-17	-9	-2	-98	-1	.	.	.	.	.
O=C(Nc1cccnc1)c1cc(-c2ccc(Cl)cc2)on1	29	86*	0	28	60*	29	31	67*	56*	24
c1ccc2nc(-c3ccc(-n4ccnc4)cc3)ccc2c1	61*	72*	1	-32	1	10	81*	43	-1	-1
Cc1cc(C(=O)NC(=S)Nc2cccc(NC(=O)C(C)C)c2)ccc1[N+](=O)[O-]	56*	77*	1	16	71*	24	61*	95*	78*	51*
Cc1ccc(/C=N/NC(=O)c2n[nH]c3c2CCCC3)cc1	-5	4	5	20	-14	.	.	.	.	.
N#CC(CC(=O)OCc1ccccc1)NC(=O)OCc1ccccc1 (centres undefined)	.	.	2	22	.	.	.	.	.	.
Cc1nc2nc(-c3cccs3)[nH]c2cc1Br	90*	90*	-1	-207	91*	92*	92*	99*	93*	46
FC(F)(F)c1ccc(Cl)c(Nc2nnc(-c3ccncc3)s2)c1	.	.	2	-338	.	.	.	.	.	.
FC(F)Oc1ccc(NC(=S)NCc2ccccc2)cc1	-9	0	3	5	-11	.	.	.	.	.
O=C(COC(=O)c1ccccc1)c1ccc(Br)cc1	83*	2	-1	8	86*	6	64*	87*	63*	38
COc1cccc(CN2CCNC(=O)C2CC(=O)NCC(C)(C)N2CCOCC2)c1OC (centres undefined)	-5	9	-3	-1	4	.	.	.	.	.
COc1ccc(-c2nc3ccccc3n2Cc2ccccc2)cc1	5	1	1	1	-6	.	.	.	.	.
CCCCNC1=CC(=O)C(=O)c2ccccc21	86*	81*	1	85*	93*	61*	87*	74*	91*	5
Cc1cc(NS(=O)(=O)c2ccc(NC(=O)Nc3ccc4c(c3)OCO4)cc2)no1	34	47	3	13	67*	55*	51*	82*	76*	38
COC(=O)/C=C1\S/C(=N/N=C/c2ccccc2)NC1=O	-9	-4	3	17	5	.	.	.	.	.
SMILES	SENP8 block-1	SENP7 inh	SENP1 inh	SENP8 block-2	SENP6 block	SENP8 confirm	SENP6 confirm	SENP7 conf	Casp3 select	SENP luc ctr
CCCOc1c(Br)cc(C(=O)OCc2cc(=O)n3ccsc3n2)cc1OC	.	.	0	-66	.	.	.	.	.	.
CCOC(=O)c1sc(-c2ccc(OC)cc2)cc1N	47	52*	-1	-369	71*	36	54*	83*	34	14
CCOC(=O)c1c(S(=O)(=O)NCC(=O)Nc2ccccc2)c(C)n(C)c1C	-7	73*	4	-18	-10	-12	-11	-11	-5	-15
CN1CCN(c2ccc3sc(-n4ccc5ccccc54)nc3c2)CC1	.	.	2	-26	.	.	.	.	.	.
NC(=O)c1ccc(NC(=O)COc2cccc3ccccc23)cc1	9	0	-2	-10	10	.	.	.	.	.
Cc1ccc(C(=O)c2cc3ccccc3o2)cc1C	69*	76*	2	27	82*	5	72*	53*	29	26
Nc1nnc(-c2cccnc2)s1	4	2	1	-24	-5	.	.	.	.	.
COc1ccc(/C=N/Nc2ccccn2)cc1O	12	33	2	11	57*	42	36	77*	72*	64*
Cc1ccc(C(C)(C)NC(=O)C2CCC(=O)N(Cc3ccccc3F)C2)cc1 (centres undefined)	5	-7	2	4	0	.	.	.	.	.
COc1oc(-c2ccccc2C)nc1C(F)(F)F	3	5	3	14	5	.	.	.	.	.
COC(=O)c1ccc(/C=N/n2c(C)nc3ccccc3c2=O)cc1	1	4	1	18	0	.	.	.	.	.
O=C(N/N=C\c1ccc(F)cc1)c1ccc(F)cc1	-6	4	-1	-4	-12	.	.	.	.	.
CCOC(CNC(=O)C(=O)Nc1cc2c3c(c1)CCC(=O)N3CCC2)OCC	-6	9	0	5	-15	.	.	.	.	.
CSc1ccc(/C=N/NC(=O)c2ccc(C)c(C)c2)cc1	-6	-1	-1	-100	-28	.	.	.	.	.
COc1ccc(C(=O)c2cc3cccc(OC)c3o2)cc1	82*	83*	2	-16	84*	88*	86*	97*	76*	66*
Cc1cccc2c1OCC/C2=N\NC(=O)COc1ccccc1Cl	-33	73*	1	-216	-41	8	6	3	-3	-8
Cc1ccc2nc(-c3ccccc3N)[nH]c2c1	90*	95*	-1	-437	93*	32	96*	102*	91*	90*
Cc1ccc(N2C(=O)c3ccccc3C2=O)cc1Cl	20	51*	1	19	35	8	11	3	19	-3
N#Cc1c(/N=C/c2ccc(Br)s2)sc2c1CCC2	.	.	-17	17	.	.	.	.	.	.

Bioassay records (PubChem BioAssay)
